According to ChEMBL document CHEMBL1126810, “Development of selective tight-binding inhibitors of leukotriene A4 hydrolase” (J Med Chem, 1993):
Values belong to the molecule of their own block, whether it stands above or below them.

Assays:
[1] = biological target: T1, Leukotriene A-4 hydrolase (Homo sapiens, UniProt P09960); test: Inhibition of amidase activity of LTA4 hydrolase purified from human leukocytes
T1 sequence (P09960 whole entry): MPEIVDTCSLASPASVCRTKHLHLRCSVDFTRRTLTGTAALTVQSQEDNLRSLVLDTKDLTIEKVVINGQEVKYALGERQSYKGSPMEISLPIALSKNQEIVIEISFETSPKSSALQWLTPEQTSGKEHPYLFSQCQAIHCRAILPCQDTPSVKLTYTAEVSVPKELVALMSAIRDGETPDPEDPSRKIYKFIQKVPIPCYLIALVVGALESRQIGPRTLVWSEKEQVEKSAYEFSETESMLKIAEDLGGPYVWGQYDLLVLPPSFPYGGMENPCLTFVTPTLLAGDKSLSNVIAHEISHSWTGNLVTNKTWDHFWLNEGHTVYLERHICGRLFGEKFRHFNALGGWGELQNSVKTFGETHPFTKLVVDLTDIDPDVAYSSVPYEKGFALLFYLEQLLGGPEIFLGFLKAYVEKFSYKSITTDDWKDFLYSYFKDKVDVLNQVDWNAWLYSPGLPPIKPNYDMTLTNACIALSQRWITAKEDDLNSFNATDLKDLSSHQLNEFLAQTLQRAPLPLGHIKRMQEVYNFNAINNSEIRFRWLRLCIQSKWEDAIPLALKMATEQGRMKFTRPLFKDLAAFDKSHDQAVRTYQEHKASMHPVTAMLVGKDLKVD

[2] = biological target: T2, Leukotriene A-4 hydrolase (Homo sapiens) (UniProt P09960); test: Kinetic parameter kcat against LTA4 hydrolase purified from human leukocytes
T2 sequence (whole entry): T1 sequence (P09960 whole entry)
Procedure, shortened: (§1)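 Amino acid amides tested as substrates in 50 mM Tris-Cl, pH 7.6, with 0.1 M NaCl. p-Nitroaniline release read at 410 nm using ε 8850 M⁻¹ cm⁻¹.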

[3] = Ratio kcat /Km ([…]/M 1/s); parameters: scale not given here
[4] = biological target: Cytosol aminopeptidase (Homo sapiens, UniProt P28838); test: Inhibitory concentration against cytosolic leucine aminopeptidase
[5] = biological target: T1, Leukotriene A-4 hydrolase; test: Ability at 1 mM to inhibit amidase activity of LTA4 hydrolase (1.4 ug) purified from human leukocytes; NI=No inhibition
Procedure, shortened: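 Human leukocyte enzyme (1.4 μg) in 0.05 M Tris-HCl, pH 8.0, with 1.5 mM L-alanyl p-nitroanilide as substrate. Inhibitor tested at 1 mM; thiol compounds assayed with 5 mM DTT. p-Nitroaniline release followed spectrophotometrically at 405 nm.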

[6] = substrate: C[C@H](N)C(=O)Nc1ccc([N+](=O)[O-])cc1; test: (§2) Kinetic parameter (Km) for hydrolysis of LTA4 hydrolase purified from human leukocytes; procedure, shortened: as §1
[7] = substrate: NCCCC[C@H](N)C(=O)Nc1ccc([N+](=O)[O-])cc1; test: as §2; procedure, shortened: as §1
[8] = substrate: NC(N)=NCCC[C@H](N)C(=O)Nc1ccc([N+](=O)[O-])cc1; test: as §2; procedure, shortened: as §1
[9] = substrate: C[C@H](N)C(=O)Nc1ccc([N+](=O)[O-])cc1; test: (§3) Kinetic parameter Vmax against LTA4 hydrolase purified from human leukocytes was determined; procedure, shortened: as §1
[10] = substrate: C[C@@H](N)C(=O)Nc1ccc([N+](=O)[O-])cc1; test: as §3; procedure, shortened: as §1
[11] = substrate: NCCCC[C@H](N)C(=O)Nc1ccc([N+](=O)[O-])cc1; test: as §3; procedure, shortened: as §1
[12] = substrate: NC(N)=NCCC[C@H](N)C(=O)Nc1ccc([N+](=O)[O-])cc1; test: as §3; procedure, shortened: as §1

Cytosol aminopeptidase, sequence (P28838 whole entry): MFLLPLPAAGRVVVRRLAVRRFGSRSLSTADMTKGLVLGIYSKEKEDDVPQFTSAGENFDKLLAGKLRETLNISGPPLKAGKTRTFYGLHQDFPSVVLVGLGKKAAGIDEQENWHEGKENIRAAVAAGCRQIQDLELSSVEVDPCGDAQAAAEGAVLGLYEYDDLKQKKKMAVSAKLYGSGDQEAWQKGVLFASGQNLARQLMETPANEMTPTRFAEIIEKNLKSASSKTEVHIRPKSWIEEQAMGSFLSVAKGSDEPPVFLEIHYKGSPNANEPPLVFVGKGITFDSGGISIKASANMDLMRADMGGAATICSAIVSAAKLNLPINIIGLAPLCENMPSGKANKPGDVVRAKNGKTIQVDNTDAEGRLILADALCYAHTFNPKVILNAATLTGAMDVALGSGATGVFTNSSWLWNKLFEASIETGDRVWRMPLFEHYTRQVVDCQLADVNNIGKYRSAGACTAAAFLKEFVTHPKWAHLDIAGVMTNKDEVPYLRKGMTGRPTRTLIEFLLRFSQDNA

IC50 [1]: > 100 µM
Molecule: N[C@@H](Cc1ccccc1)[C@H](O)C(=O)NCc1ccccc1

IC50 [1]: 20 µM
Molecule: N[C@@H](Cc1ccccc1)[C@H](O)C(=O)OCc1ccccc1

IC50 [5]: Not Active
Molecule: COC(=O)[C@@H](O)[C@H](N)Cc1ccccc1

k cat [2]: 0.15 s⁻¹ | Ratio [3]: 0.0015
Molecule: O=C(Nc1ccc([N+](=O)[O-])cc1)[C@@H]1CCCN1

IC50 [5]: Not Active
Molecule: COC(=O)[C@H](O)[C@H](N)Cc1ccccc1

k cat [2]: 0.035 s⁻¹ | Ratio [3]: 0.00035
Molecule: NCCCC[C@H](N)C(=O)Nc1ccc([N+](=O)[O-])cc1

k cat [2]: 0.6 s⁻¹ | Ratio [3]: 0.0012
Molecule: C[C@H](N)C(=O)Nc1ccc([N+](=O)[O-])cc1

IC50 [4]: 50 µM
Molecule: COC(=O)C(=O)[C@@H](N)Cc1ccc(OCc2ccccc2)cc1

k cat [2]: 0.15 s⁻¹ | Ratio [3]: 0.00075
Molecule: NC(N)=NCCC[C@H](N)C(=O)Nc1ccc([N+](=O)[O-])cc1

k cat [2]: 0.15 s⁻¹ | Ratio [3]: 0.0005
Molecule: CC(C)C[C@H](N)C(=O)Nc1ccc([N+](=O)[O-])cc1

Further lines, the molecule ahead of its results:

Molecule: CC(C)C[C@H](/N=C(\S)[C@H](O)[C@@H](N)Cc1ccccc1)C(=O)O
IC50 [1]: > 100 µM

Molecule: CC(C)C[C@H](/N=C(\S)[C@@H](O)[C@H](N)Cc1ccccc1)C(=O)O
IC50 [1]: > 100 µM

Molecule: CCCCC/C=C\C\C=C/C=C/C=C/[C@@H]1O[C@H]1CCCC(=O)O
k cat [2]: 0.68 s⁻¹ | Ratio [3]: 0.09

Molecule: CC(C)C[C@H](/N=C(\S)[C@H](O)[C@H](N)Cc1ccccc1)C(=O)O
IC50 [1]: > 100 µM

Molecule: N[C@H](CS)Cc1ccc(OCc2ccccc2)cc1
IC50 [4]: > 50 µM

Molecule: N[C@H](Cc1ccccc1)[C@H](O)C(=O)O
IC50 [5]: Not Active

Molecule: N[C@@H](Cc1ccc(OCc2ccccc2)cc1)C(=O)C(=O)OCc1ccccc1
IC50 [4]: > 100 µM

Molecule: COC(=O)C(S)C(N)Cc1ccccc1 (stereo not given)
IC50 [1]: 250 µM

Molecule: N[C@@H](Cc1ccc(OCc2ccccc2)cc1)[C@H](O)C(=O)OCc1ccccc1
IC50 [4]: 80 µM

Molecule: CC(C)C[C@H](NC(=O)C(S)C(N)Cc1ccccc1)C(=O)O (stereo not given in full)
IC50 [1]: > 250 µM

Molecule: NC(Cc1ccccc1)P(=O)(O)NCC(=O)O (stereo not given)
IC50 [1]: > 100 µM

Molecule: CCOC(=O)CC(F)(F)C(=O)c1[nH]cnc1C
IC50 [1]: > 1000 µM

B1: Leukotriene A-4 hydrolase (Homo sapiens), P09960 (protein)
chain: T1 sequence (P09960 whole entry)
Km [6]: 500 µM | Km [7]: 100 µM | Km [8]: 200 µM | Vmax (nM min-1 mg-1) [9]: 530 | Vmax (nM min-1 mg-1) [10]: 0 | Vmax (nM min-1 mg-1) [11]: 30 | Vmax (nM min-1 mg-1) [12]: 135
